Laboratory results from ChEMBL document CHEMBL3992538, “Hybrids of thienopyrimidinones and thiouracils as anti-tubercular agents: SAR and docking studies” (Eur J Med Chem, 2017).
Converted amounts (≈) assume the structure as drawn.

Assays:
[1] = tested on: Mycobacterium tuberculosis; assay: Antitubercular activity against dormant stage of Mycobacterium tuberculosis H37Ra ATCC 25177 infected in human THP1 cells after 12 days by nitrate reductase assay; assay type: functional; conditions: H37Ra ATCC 25177, 288 h
Procedure, shortened: (§1)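 Ex vivo test of H37Ra in THP-1 cells by nitrate reductase assay, absorbance read at 540 nm. Active stage incubated 8 days and dormant stage 12 days. H37Ra (ATCC 25177) grown in M. pheli medium to OD 1.0 and subcultured once from -70°C stock.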

[2] = tested on: Mycobacterium tuberculosis; assay: Antitubercular activity against active stage of Mycobacterium tuberculosis H37Ra ATCC 25177 infected in human THP1 cells after 8 days by nitrate reductase assay; assay type: functional; conditions: H37Ra ATCC 25177, 192 h; procedure, shortened: as §1
[3] = tested on: Mycobacterium tuberculosis; assay: Antitubercular activity against dormant stage of Mycobacterium tuberculosis H37Ra ATCC 25177 after 12 days by XTT reduction menadione assay; assay type: functional; conditions: H37Ra ATCC 25177, 288 h
Procedure, shortened: (§2)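 M. tuberculosis H37Ra (ATCC 25177), grown to log phase (OD 1.0) in M. pheli medium from -70°C stock, subcultured once before inoculation. Incubation 8 days (active) or 12 days (dormant). XRMA read-out as absorbance at 470 nm.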

[4] = tested on: Mycobacterium tuberculosis; assay: Antitubercular activity against active stage of Mycobacterium tuberculosis H37Ra ATCC 25177 after 8 days by XTT reduction menadione assay; assay type: functional; conditions: H37Ra ATCC 25177, 192 h; procedure, shortened: as §2
[5] = Cytotoxicity against human THP1 cells assessed as growth inhibition by MTT assay; assay type: cell-based; conditions: THP-1 cells
Procedure, shortened: (§3)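 MTT assay in duplicate on THP-1 leukaemia, A549 lung adenocarcinoma, PANC-1 pancreatic adenocarcinoma and HeLa cervical carcinoma cells, all obtained from ECCC.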

[6] = Cytotoxicity against human A549 cells assessed as growth inhibition by MTT assay; assay type: cell-based; procedure, shortened: as §3
[7] = Cytotoxicity against human PANC1 cells assessed as growth inhibition by MTT assay; assay type: cell-based; conditions: PANC-1 cells; procedure, shortened: as §3
[8] = Cytotoxicity against human HeLa cells assessed as growth inhibition by MTT assay; assay type: cell-based; procedure, shortened: as §3
[9] = Selectivity index, ratio of GI50 for human A549 cells to MIC for dormant stage of Mycobacterium tuberculosis H37Ra ATCC 25177 infected in human THP1 cells; assay type: toxicity, cell-based; conditions: read-out: Selectivity Index
Procedure, shortened: (§4)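 Selectivity index is the cytotoxic GI50 against the named human cell line divided by the antimycobacterial value. Activity counted as specific when SI >10.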

[10] = Selectivity index, ratio of GI50 for human A549 cells to MIC for dormant stage of Mycobacterium tuberculosis H37Ra ATCC 25177; assay type: toxicity; conditions: read-out: Selectivity Index; procedure, shortened: as §4
[11] = Selectivity index, ratio of GI50 for human PANC1 cells to MIC for dormant stage of Mycobacterium tuberculosis H37Ra ATCC 25177 infected in human THP1 cells; assay type: toxicity, cell-based; conditions: PANC-1 cells, read-out: Selectivity Index; procedure, shortened: as §4
[12] = Selectivity index, ratio of GI50 for human PANC1 cells to MIC for dormant stage of Mycobacterium tuberculosis H37Ra ATCC 25177; assay type: toxicity; conditions: PANC-1 cells, read-out: Selectivity Index; procedure, shortened: as §4
[13] = Selectivity index, ratio of GI50 for human HeLa cells to MIC for dormant stage of Mycobacterium tuberculosis H37Ra ATCC 25177 infected in human THP1 cells; assay type: toxicity, cell-based; conditions: read-out: Selectivity Index; procedure, shortened: as §4
[14] = Selectivity index, ratio of GI50 for human HeLa cells to MIC for dormant stage of Mycobacterium tuberculosis H37Ra ATCC 25177; assay type: toxicity, cell-based; conditions: read-out: Selectivity Index; procedure, shortened: as §4
[15] = Selectivity index, ratio of GI50 for human A549 cells to MIC for active stage of Mycobacterium tuberculosis H37Ra ATCC 25177 infected in human THP1 cells; assay type: toxicity, cell-based; conditions: read-out: Selectivity Index; procedure, shortened: as §4
[16] = Selectivity index, ratio of GI50 for human A549 cells to MIC for active stage of Mycobacterium tuberculosis H37Ra ATCC 25177; assay type: toxicity; conditions: read-out: Selectivity Index; procedure, shortened: as §4
[17] = Selectivity index, ratio of GI50 for human PANC1 cells to MIC for active stage of Mycobacterium tuberculosis H37Ra ATCC 25177 infected in human THP1 cells; assay type: toxicity, cell-based; conditions: PANC-1 cells, read-out: Selectivity Index; procedure, shortened: as §4
[18] = Selectivity index, ratio of GI50 for human PANC1 cells to MIC for active stage of Mycobacterium tuberculosis H37Ra ATCC 25177; assay type: toxicity; conditions: PANC-1 cells, read-out: Selectivity Index; procedure, shortened: as §4
[19] = Selectivity index, ratio of GI50 for human HeLa cells to MIC for active stage of Mycobacterium tuberculosis H37Ra ATCC 25177 infected in human THP1 cells; assay type: toxicity, cell-based; conditions: read-out: Selectivity Index; procedure, shortened: as §4
[20] = Selectivity index, ratio of GI50 for human HeLa cells to MIC for active stage of Mycobacterium tuberculosis H37Ra ATCC 25177; assay type: toxicity, cell-based; conditions: read-out: Selectivity Index; procedure, shortened: as §4

Compound	MIC [1] [µg/mL]	MIC [2] [µg/mL]	MIC [3] [µg/mL]	MIC [4] [µg/mL]	GI50 [5] [µg/mL]	GI50 [6] [µg/mL]	GI50 [7] [µg/mL]	GI50 [8] [µg/mL]	selectivity ratio [9]	selectivity ratio [10]	selectivity ratio [11]	selectivity ratio [12]	selectivity ratio [13]	selectivity ratio [14]	selectivity ratio [15]	selectivity ratio [16]	selectivity ratio [17]	selectivity ratio [18]	selectivity ratio [19]	selectivity ratio [20]
COc1cc(-c2nc(SCCCn3cnc4sc5c(c4c3=O)CCCC5)n(C)c(=O)c2C#N)cc(OC)c1OC	21.5 (≈ 37.1 µM)	26.9 (≈ 46.4 µM)	26.1 (≈ 45 µM)	27.9 (≈ 48.1 µM)	89.7 (≈ 155 µM)	95.7 (≈ 165 µM)	24.8 (≈ 42.8 µM)	70.7 (≈ 122 µM)	4	4	1	1	3	3	4	3	1	1	3	3
CC(=O)O[C@H]1C(=O)[C@@]2(C)[C@H]([C@H](OC(=O)c3ccccc3)[C@]3(O)C[C@H](OC(=O)[C@H](O)[C@@H](NC(=O)c4ccccc4)c4ccccc4)C(C)=C1C3(C)C)[C@]1(OC(C)=O)CO[C@@H]1C[C@@H]2O [PACLITAXEL]	–	–	–	–	–	–	0.128 (≈ 0.15 µM)	–	–	–	–	–	–	–	–	–	–	–	–	–
CCCCCCCCn1c(SCCCn2cnc3sc4c(c3c2=O)CCCC4)nc(-c2cc(OC)c(OC)c(OC)c2)c(C#N)c1=O	> 30	> 30	> 30	> 30	> 100	> 100	> 100	> 100	> 3	> 3	> 3	> 3	> 3	> 3	> 3	> 3	> 3	> 3	> 3	> 3
CO[C@H]1/C=C/O[C@@]2(C)Oc3c(C)c(O)c4c(O)c(c(/C=N/N5CCN(C)CC5)c(O)c4c3C2=O)NC(=O)/C(C)=C\C=C\[C@H](C)[C@H](O)[C@@H](C)[C@@H](O)[C@@H](C)[C@H](OC(C)=O)[C@@H]1C [RIFAMPIN]	0.75 (≈ 0.911 µM)	0.51 (≈ 0.62 µM)	0.48 (≈ 0.583 µM)	0.41 (≈ 0.498 µM)	0.14 (≈ 0.17 µM)	–	–	–	–	208	–	208	–	208	196	244	196	244	196	244
N#Cc1c(-c2ccc(O)cc2)[nH]c(=S)[nH]c1=O	> 30	> 30	> 30	> 30	93 (≈ 379 µM)	87.4 (≈ 356 µM)	89.1 (≈ 363 µM)	90.8 (≈ 370 µM)	3	< 3	< 3	< 3	< 3	3	< 3	3	3	3	3	3
C#CCn1c(SCCCn2cnc3sc4c(c3c2=O)CCCC4)nc(-c2cc(OC)c(OC)c(OC)c2)c(C#N)c1=O	> 30	> 30	> 30	> 30	> 100	> 100	> 100	66.3 (≈ 110 µM)	> 3	> 3	> 3	> 3	–	2	> 3	> 3	> 3	> 3	2	2
